From ChEMBL document CHEMBL1165950, “Design and synthesis of new potent anticancer pyrazoles with high FLT3 kinase inhibitory selectivity” (Bioorg Med Chem, 2010)

Legend:
Type in all cases: functional
HCT-15 [1] = assay: Growth inhibition of human HCT15 cells after 48 hrs by sulforhodamine B assay; details: HCT-15, 48 h; for CC50: read-out: LC50 (the source's name)
Outline: (§1)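 NCI 60-cell screen, five-dose mode. Cells grown in RPMI 1640 with 5% FBS and 2 mM L-glutamine and plated at 5000-40,000 cells/well according to doubling time. After 24 h preincubation, a Tz plate was TCA-fixed. Five concentrations (10-fold or 1/2 log dilutions) were applied for 48 h at 37 °C. SRB staining read at 515 nm. IC50 taken from [(Ti-Tz)/(C-Tz)]×100 = 50.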

OVCAR-5 [2] = assay: Cytotoxicity against human OVCAR5 cells assessed as cell growth at 10 uM; details: read-out: Activity
Outline: (§2)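 NCI-60 screen: cells grown in RPMI 1640 with 5% FBS and 2 mM L-glutamine, plated at 5000–40,000 cells/well according to doubling time, and preincubated 24 h at 37 °C, 5% CO2. The single 10 µM dose (DMSO stock) was added, then incubated 48 h. Cells were TCA-fixed and stained with 0.4% SRB, read at 515 nm, and growth % calculated against time-zero and control plates.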

TK-10 = assay: Cytotoxicity against human TK10 cells assessed as cell growth at 10 uM after 48 hrs by sulforhodamine B assay; details: TK-10, 48 h, read-out: Activity
SNB-19 = assay: Cytotoxicity against human SNB19 cells assessed as cell growth at 0.001 uM after 48 hrs by sulforhodamine B assay; details: SNB-19, 48 h, read-out: Activity
CCRF-CEM = assay: Cytotoxicity against human CCRF-CEM cells assessed as cell growth at 0.01 uM after 48 hrs by sulforhodamine B assay; details: read-out: Activity
Outline: (§3)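 NCI-60 five-dose screen. Cells were grown in RPMI 1640 with 5% FBS and 2 mM L-glutamine, plated at 5000–40,000 cells/well and preincubated for 24 h. Time-zero plates were TCA-fixed. DMSO-solubilized drug was added at five concentrations (10-fold or ½-log serial dilutions) for 48 h at 37 °C, 5% CO2. Cells were TCA-fixed, stained with 0.4% SRB and read at 515 nm. Percent growth used time-zero, control and test absorbances.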

HOP-92 [3] = assay: Cytotoxicity against human HOP92 cells assessed as cell growth at 10 uM after 48 hrs by sulforhodamine B assay; details: HOP-92, 48 h, read-out: Activity
NCI-H460 = assay: Cytotoxicity against human NCI-H460 cells assessed as cell growth at 0.001 uM after 48 hrs by sulforhodamine B assay; details: NCI-H460, 48 h, read-out: Activity
UO-31 = assay: Cytotoxicity against human UO31 cells assessed as cell growth at 1 uM after 48 hrs by sulforhodamine B assay; details: UO-31, 48 h, read-out: Activity
HCT-116 [4] = assay: Cytotoxicity against human HCT116 cells assessed as cell growth at 10 uM after 48 hrs by sulforhodamine B assay; details: HCT-116, 48 h, read-out: Activity
MOLT-4 = assay: Cytotoxicity against human MOLT4 cells assessed as cell growth at 10 uM after 48 hrs by sulforhodamine B assay; details: MOLT-4, 48 h, read-out: Activity
SK-MEL-5 = assay: Cytotoxicity against human SK-MEL-5 cells assessed as cell growth at 0.001 uM after 48 hrs by sulforhodamine B assay; details: SK-MEL-5, 48 h, read-out: Activity
OVCAR-3 = assay: Cytotoxicity against human OVCAR-3 cells assessed as cell growth at 10 uM; details: read-out: Activity; outline: as §2
MDA-MB-468 = assay: Cytotoxicity against human MDA-MB-468 cells assessed as cell growth at 100 nM after 48 hrs by sulforhodamine B assay; details: MDA-MB-468, 48 h, read-out: Activity
EKVX [5] = assay: Cytotoxicity against human EKVX cells assessed as cell growth at 10 uM; details: read-out: Activity
Outline: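 Single-dose NCI-60 screen at 10 µM. Cells were grown in RPMI 1640 with 5% FBS and 2 mM L-glutamine, then treated for 48 h at 37 °C. Protein was measured by SRB staining with absorbance at 515 nm. Percentage growth was recorded, and inhibition percentage was calculated as 100 minus growth percentage.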

SK-OV-3 = assay: Growth inhibition of human SKOV3 cells after 48 hrs by sulforhodamine B assay; details: SK-OV-3, 48 h; for CC50: read-out: LC50 (the source's name); outline: as §1
UACC-257 = assay: Cytotoxicity against human UACC257 cells assessed as cell growth at 10 uM after 48 hrs by sulforhodamine B assay; details: UACC-257, 48 h, read-out: Activity
HT-29 [6] = assay: Cytotoxicity against human HT-29 cells assessed as cell growth at 0.01 uM after 48 hrs by sulforhodamine B assay; details: HT-29, 48 h, read-out: Activity
PC-3 = assay: Cytotoxicity against human PC3 cells assessed as cell growth at 1 uM after 48 hrs by sulforhodamine B assay; details: PC-3, 48 h, read-out: Activity
HOP-92 [7] = assay: Cytotoxicity against human HOP92 cells assessed as cell growth at 1 uM after 48 hrs by sulforhodamine B assay; details: HOP-92, 48 h, read-out: Activity
HT-29 [8] = assay: Cytotoxicity against human HT-29 cells assessed as cell growth at 100 nM after 48 hrs by sulforhodamine B assay; details: HT-29, 48 h, read-out: Activity
SW-620 = assay: Cytotoxicity against human SW620 cells assessed as cell growth at 1 uM after 48 hrs by sulforhodamine B assay; details: SW-620, 48 h, read-out: Activity
HCT-116 [9] = assay: Cytotoxicity against human HCT116 cells assessed as cell growth at 1 uM after 48 hrs by sulforhodamine B assay; details: HCT-116, 48 h, read-out: Activity
HCT-15 [10] = assay: Cytotoxicity against human HCT15 cells assessed as cell growth at 0.001 uM after 48 hrs by sulforhodamine B assay; details: HCT-15, 48 h, read-out: Activity
M14 = assay: Cytotoxicity against human M14 cells assessed as cell growth at 10 uM after 48 hrs by sulforhodamine B assay; details: M14, 48 h, read-out: Activity
EKVX [11] = assay: Cytotoxicity against human EKVX cells assessed as cell growth at 0.001 uM after 48 hrs by sulforhodamine B assay; details: read-out: Activity
OVCAR-5 [12] = assay: Cytotoxicity against human OVCAR5 cells assessed as cell growth at 100 nM after 48 hrs by sulforhodamine B assay; details: OVCAR-5, 48 h, read-out: Activity
SN12C = assay: Cytotoxicity against human SN12C cells assessed as cell growth at 10 uM; details: read-out: Activity; outline: as §2
786-0 = assay: Cytotoxicity against human 786-0 cells assessed as cell growth at 100 nM after 48 hrs by sulforhodamine B assay; details: 786-0, 48 h, read-out: Activity; outline: as §3
UACC-62 = assay: Cytotoxicity against human UACC62 cells assessed as cell growth at 10 uM; details: read-out: Activity; outline: as §2
HOP-62 = assay: Cytotoxicity against human HOP62 cells assessed as cell growth at 0.01 uM after 48 hrs by sulforhodamine B assay; details: HOP-62, 48 h, read-out: Activity
SK-MEL-2 = assay: Cytotoxicity against human SK-MEL-2 cells assessed as cell growth at 0.01 uM after 48 hrs by sulforhodamine B assay; details: SK-MEL-2, 48 h, read-out: Activity

Compound | GI50 (HCT-15 [1]) [µM] | TGI (HCT-15 [1]) [µM] | CC50 (HCT-15 [1]) [µM] | growth at 10 µM (OVCAR-5 [2]) [%] | growth at 10 µM (TK-10) [%] | growth at 0.001 µM (SNB-19) [%] | growth at 0.01 µM (CCRF-CEM) [%] | growth at 10 µM (HOP-92 [3]) [%] | growth at 0.001 µM (NCI-H460) [%] | growth at 1 µM (UO-31) [%] | growth at 10 µM (HCT-116 [4]) [%] | growth at 10 µM (MOLT-4) [%] | growth at 0.001 µM (SK-MEL-5) [%] | growth at 10 µM (OVCAR-3) [%] | growth at 0.1 µM (MDA-MB-468) [%] | growth at 10 µM (EKVX [5]) [%] | GI50 (SK-OV-3) [µM] | TGI (SK-OV-3) [µM] | CC50 (SK-OV-3) [µM] | growth at 10 µM (UACC-257) [%] | further results
COc1cc(C)cc(-c2c(-c3ccnc(-c4ccc(N(C)C)cc4)c3)cnn2CC#N)c1 | 0.0766 | > 100 | > 100 | 77.7 | 34 | 90 | 73 | -26 | 93 | 12 | -27 | 1 | 95 | 27 | -50 | 45.8 | 0.504 | > 100 | > 100 | 18 | growth at 0.01 µM (HT-29 [6]): 26%; growth at 1 µM (PC-3): 13%; growth at 1 µM (HOP-92 [7]): -20%; growth at 0.1 µM (HT-29 [8]): -24%; growth at 1 µM (SW-620): 11%; growth at 1 µM (HCT-116 [9]): -33%; growth at 0.001 µM (HCT-15 [10]): 100%; growth at 10 µM (M14): -7%; growth at 0.001 µM (EKVX [11]): 97%; growth at 0.1 µM (OVCAR-5 [12]): 53%; growth at 10 µM (SN12C): 29.4%; growth at 0.1 µM (786-0): 6%; growth at 10 µM (UACC-62): 20.3%; growth at 0.01 µM (HOP-62): 62%; growth at 0.01 µM (SK-MEL-2): 66%
COc1cc(C)cc(-c2c(-c3ccnc(-c4ccc(C(C)=O)cc4)c3)cnn2CC#N)c1 | 3.14 | > 100 | > 100 | 95 | 60 | 102 | 93 | -1 | 104 | 11 | -17 | 14 | 95 | 100 | 68 | 98.6 | 4.22 | > 100 | > 100 | 36 | growth at 0.01 µM (HT-29 [6]): 96%; growth at 1 µM (PC-3): 24%; growth at 1 µM (HOP-92 [7]): -9%; growth at 0.1 µM (HT-29 [8]): 95%; growth at 1 µM (SW-620): 12%; growth at 1 µM (HCT-116 [9]): -27%; growth at 0.001 µM (HCT-15 [10]): 94%; growth at 10 µM (M14): 2%; growth at 0.001 µM (EKVX [11]): 95%; growth at 0.1 µM (OVCAR-5 [12]): 89%; growth at 10 µM (SN12C): 66%; growth at 0.1 µM (786-0): 88%; growth at 10 µM (UACC-62): 49.6%; growth at 0.01 µM (HOP-62): 81%; growth at 0.01 µM (SK-MEL-2): 90%
Cc1cc(O)cc(-c2nn(CC#N)cc2-c2ccnc(-c3ccc(N(C)C)cc3)c2)c1 | 3.36 | 18.2 | > 100 | 111 | -14 | 96 | 96 | -12 | 109 | 19 | -81 | -6 | 92 | 41.9 | 77 | 71.6 | 2.85 | 8.03 | > 100 | -25 | growth at 0.01 µM (HT-29 [6]): 96%; growth at 1 µM (PC-3): 18%; growth at 1 µM (HOP-92 [7]): 25%; growth at 0.1 µM (HT-29 [8]): 102%; growth at 1 µM (SW-620): 10%; growth at 1 µM (HCT-116 [9]): 2%; growth at 0.001 µM (HCT-15 [10]): 86%; growth at 10 µM (M14): -75%; growth at 0.001 µM (EKVX [11]): 96%; growth at 0.1 µM (OVCAR-5 [12]): 97%; growth at 10 µM (SN12C): 51.2%; growth at 0.1 µM (786-0): 91%; growth at 10 µM (UACC-62): 25.1%; growth at 0.01 µM (HOP-62): 89%; growth at 0.01 µM (SK-MEL-2): 108%
